Results taken from ChEMBL document CHEMBL1138768, “A locally active antiinflammatory macrolide (MLD987) for inhalation therapy of asthma” (J Med Chem, 2004).

Tests used:
[1] = species on record: Rattus norvegicus; test: Intratracheal dose that inhibits by 50% the allergen OA-induced eosinophil influx in to the airway lumen of actively sensitized rats after -1h, +24h treatment schedule; type: functional; settings: Trachea, inhaled or nasal
Outline: (§1)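 Actively sensitized Brown-Norway rats challenged with ovalbumin (OA). Compound given intratracheally, orally or i.v. either 1 h or 6 h before challenge, with a second dose 24 h after challenge. Eosinophils counted in bronchoalveolar lavage fluid; ED50 is the dose inhibiting OA-induced eosinophil influx by 50%; n = 5–20 rats.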

[2] = Inhibitory activity against IL-5 production (Anti-CD3 monoclonal antibody stimulated and cultured CD4 positive cells purified from human peripheral blood mononuclear cell); type: functional, cell-based
[3] = Inhibitory activity against IFN-gamma production (Anti-CD3 monoclonal antibody stimulated and cultured CD4 positive cells purified from human peripheral blood mononuclear cell); type: functional, cell-based
[4] = Inhibitory activity against PPD-induced proliferation of human peripheral blood mononuclear cell (HPBMNC); type: functional
Outline: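 Human peripheral blood mononuclear cells isolated from blood, stimulated with PPD (M. tuberculosis purified protein derivative). Proliferation read after 5 days in medium with 20% fetal calf serum. Mean IC50 ± SEM (n = 3–6) or the mean of two experiments.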

[5] = test system: Rattus norvegicus; test: Intravenous dose that inhibits by 50% the allergen OA-induced eosinophil influx in to the airway lumen of actively sensitized rats after -1h, +24h treatment schedule; type: functional; outline: as §1
[6] = species on record: Rattus norvegicus; test: Intratracheal dose that inhibits by 50% the allergen OA-induced eosinophil influx in to the airway lumen of actively sensitized rats after -6h, +24h treatment schedule; type: functional; settings: Trachea, inhaled or nasal; outline: as §1
[7] = Inhibitory activity against calcineurin phosphatase; design: species or system Homo sapiens
[8] = test system: Rattus norvegicus; test: Intravenous dose that inhibits by 50% the allergen OA-induced eosinophil influx in to the airway lumen of actively sensitized rats after -6h, +24h treatment schedule; type: functional; outline: as §1
[9] = test system: PBMC; test: Inhibitory activity against murine mixed lymphocyte reaction; settings: Mus musculus
[10] = test system: Rattus norvegicus; test: Oral dose that inhibits by 50% the allergen OA-induced eosinophil influx in to the airway lumen of actively sensitized rats after -6h, +24h treatment schedule; type: functional; outline: as §1
[11] = test system: Rattus norvegicus; test: Oral dose that inhibits by 50% the allergen OA-induced eosinophil influx in to the airway lumen of actively sensitized rats after -1h, +24h treatment schedule; type: functional; outline: as §1
[12] = Inhibitory activity against IL-2 receptor in human T-cell jurkat cell line stimulated by phytohemagglutininin and phorbol myristate acetate; type: cell-based
Outline: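 Jurkat human T-cell line carrying an IL-2 reporter gene, stimulated with phytohemagglutinin plus phorbol myristate acetate. Values are mean IC50 ± SEM (n = 3–6) or the mean of two experiments.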

| IC50 [2] | IC50 [3] | Ki [7] | IC50 [12] | Compound | ED50 [1] | IC50 [4] | ED50 [5] | ED50 [6] | ED50 [8] | IC50 [9] | ED50 [10] | ED50 [11] |
| --- | --- | --- | --- | --- | --- | --- | --- | --- | --- | --- | --- | --- |
| 0.12 nM | 0.32 nM |  |  | CCCC1O[C@@H]2C[C@H]3[C@@H]4CCC5=CC(=O)C=C[C@]5(C)[C@H]4[C@@H](O)C[C@]3(C)[C@]2(C(=O)CO)O1 (stereo not given in full) [BUDESONIDE] | 0.5 mg/kg |  |  |  |  |  |  |  |
| 0.06 nM | 0.06 nM | 35 nM | 0.19 nM | C=CC[C@@H]1/C=C(\C)C[C@H](C)C[C@H](OC)[C@H]2O[C@@](O)(C(=O)C(=O)N3CCCC[C@H]3C(=O)O[C@H](/C(C)=C/[C@@H]3CC[C@@H](O)[C@H](OC)C3)[C@H](C)[C@@H](O)CC1=O)[C@H](C)C[C@@H]2OC [TACROLIMUS ANHYDROUS] | 0.3 mg/kg | 0.18 nM | 0.3 mg/kg | 0.3 mg/kg | 0.3 mg/kg | 0.29 nM | 3 mg/kg | 10 mg/kg |
